According to ChEMBL document CHEMBL4014276, “Diphenylurea derivatives for combating methicillin- and vancomycin-resistant Staphylococcus aureus” (Eur J Med Chem, 2017):
≈ marks a conversion by molar mass, not a printed value. Calls of active or inactive are those of the source. The rule behind the calls is not given here.

Experiments:
Staphylococcus aureus [1] = assay: Bactericidal activity against Staphylococcus aureus RN4220 NRS107 clinical isolate after 18 hrs by broth microdilution method; type: functional; settings: RN4220 NRS107, 18 h
Procedure, shortened: (§1)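 From MIC wells without visible growth, 5 uL spotted onto Tryptic soy agar, incubated 37 °C for at least 18 h; MBC taken as lowest concentration giving 99.9% growth inhibition.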

Staphylococcus aureus [2] = assay: Bactericidal activity against methicillin-resistant Staphylococcus aureus USA100 NRS382 clinical isolate after 18 hrs by broth microdilution method; type: functional; settings: USA100 NRS382, 18 h; procedure, shortened: as §1
Staphylococcus aureus [3] = assay: Antibacterial activity against methicillin-resistant Staphylococcus aureus USA200 NRS383 clinical isolate after 20 hrs by broth microdilution method; type: functional; settings: USA200 NRS383, 20 h
Procedure, shortened: (§2)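 CLSI broth microdilution in cation-adjusted Mueller Hinton broth; compounds serially diluted, triplicate samples; 37 °C, 20 h. MIC read visually as lowest concentration with no visible growth; mean of triplicate determinations reported.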

Staphylococcus aureus [4] = assay: Bactericidal activity against methicillin-resistant Staphylococcus aureus USA200 NRS383 clinical isolate after 18 hrs by broth microdilution method; type: functional; settings: USA200 NRS383, 18 h; procedure, shortened: as §1
Staphylococcus aureus [5] = assay: Antibacterial activity against methicillin-resistant Staphylococcus aureus USA300 NRS384 clinical isolate after 20 hrs by broth microdilution method; type: functional; settings: USA300 NRS384, 20 h; procedure, shortened: as §2
Staphylococcus aureus [6] = assay: Bactericidal activity against methicillin-resistant Staphylococcus aureus USA300 NRS384 clinical isolate after 18 hrs by broth microdilution method; type: functional; settings: USA300 NRS384, 18 h; procedure, shortened: as §1
Staphylococcus aureus [7] = assay: Antibacterial activity against vancomycin-resistant Staphylococcus aureus VRSA4 after 20 hrs by broth microdilution method; type: functional; settings: VRSA4, 20 h; procedure, shortened: as §2
Staphylococcus aureus [8] = assay: Bactericidal activity against vancomycin-resistant Staphylococcus aureus VRSA4 after 18 hrs by broth microdilution method; type: functional; settings: VRSA4, 18 h; procedure, shortened: as §1
Staphylococcus aureus [9] = assay: Antibacterial activity against vancomycin-resistant Staphylococcus aureus VRSA10 after 20 hrs by broth microdilution method; type: functional; settings: VRSA10, 20 h; procedure, shortened: as §2
Staphylococcus aureus [10] = assay: Bactericidal activity against vancomycin-resistant Staphylococcus aureus VRSA10 after 18 hrs by broth microdilution method; type: functional; settings: VRSA10, 18 h; procedure, shortened: as §1
[11] = Intrinsic clearance in human liver microsomes in presence of NADPH by LC-MS/MS method; type: ADME, microsome; settings: read-out: CLH
[12] = Half life in human liver microsomes in presence of NADPH by LC-MS/MS method; type: ADME, microsome
[13] = Half life in human liver microsomes in absence of NADPH by LC-MS/MS method; type: ADME, microsome
Staphylococcus aureus [14] = assay: Bactericidal activity against methicillin-resistant Staphylococcus aureus USA400 assessed as time required to reduce log10CFU of bacterial load at 4 times MIC by time kill assay; type: functional
HaCaT = assay: Cytotoxicity against human HaCaT cells up to 64 ug/ml after 2 hrs by MTS assay; type: cell-based
Procedure, shortened: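 Keratinocytes grown in DMEM with 10% FBS at 37 °C, 5% CO2; exposed in triplicate to 8, 16, 32 and 64 µg/mL for 2 h. DMSO-matched controls. MTS added for 4 h, absorbance at 490 nm. Viability expressed as % of DMSO-treated cells (mean of triplicate ± SD); one-way ANOVA with Dunnett's test, P < 0.05.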

J774 = assay: Cytotoxicity against mouse J774 cells up to 16 ug/ml after 24 hrs by MTS assay; type: cell-based; settings: j774, 24 h
Procedure, shortened: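 Murine macrophages cultured in DMEM plus 10% FBS, 37 °C, 5% CO2; compounds at 8, 16, 32, 64 µg/mL in triplicate for 24 h against DMSO-matched controls. MTS reagent 4 h, read at OD490. Viability as % of DMSO control (triplicate mean ± SD); one-way ANOVA, Dunnett's post hoc, P < 0.05.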

Staphylococcus aureus [15] = assay: Bactericidal activity against methicillin-resistant Staphylococcus aureus USA400 NRS123 clinical isolate assessed as disruption of bacterial membrane by measuring leakage of 260 nM absorbing material at 5 times MIC after 30 mins by spectrophotometric method; type: functional
Staphylococcus aureus [16] = assay: Bactericidal activity against methicillin-resistant Staphylococcus aureus USA400 NRS123 clinical isolate assessed as disruption of bacterial membrane by measuring leakage of 280 nM absorbing material at 5 times MIC after 30 mins by spectrophotometric method; type: functional
Staphylococcus aureus [17] = assay: Antibacterial activity against methicillin-resistant Staphylococcus aureus USA400 infected in Caenorhabditis elegans AU37 harboring (sek-1(km4);glp-4(bn2)I) mutant assessed as reduction in colony forming units at 10 ug/ml after 20 hrs by microscopic method relative to control; type: functional; parameters: scale not given: the % may be the effect or the level left
Procedure, shortened: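 C. elegans AU37 L4/adult worms infected on MRSA USA400 lawn 6 h, washed in M9; 15-25 worms per well treated with 10 µg/mL in triplicate for 20 h, PBS negative control; worms lysed with silicon carbide, plated on TSA with 5 µg/mL nalidixic acid, 37 °C 18 h; CFU per worm, Student's t-test with Holm-Sidak correction.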

[18] = Efflux ratio of apparent permeability across basolateral to apical over apical to basolateral side in human Caco2 cells at 10 uM after 2 hrs by LC-MS/MS method; type: ADME, cell-based; settings: Caco-2
[19] = Cmax in naive Sprague-Dawley rat at 50 mg/kg ,po administered via gavage by LC-MS/MS method; type: ADME, organism-based; parameters: dose 50 mg/kg, route oral; settings: in vivo
Procedure, shortened: (§3)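 Male naïve rats, three animals; single oral gavage dose in 5% ethanol, 45% PEG 400, 50% water. Blood drawn into EDTA-K2 tubes over 24 h post dose; plasma protein-precipitated with acetonitrile, parent quantified by LC/MS/MS.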

[20] = Tmax in naive Sprague-Dawley rat at 50 mg/kg ,po administered via gavage by LC-MS/MS method; type: ADME, organism-based; settings: in vivo; procedure, shortened: as §3
[21] = Total AUC in naive Sprague-Dawley rat at 50 mg/kg ,po administered via gavage by LC-MS/MS method; type: ADME, organism-based; parameters: dose 50 mg/kg, time AUCmax, route oral; settings: in vivo; procedure, shortened: as §3
Staphylococcus aureus [22] = assay: Antibacterial activity against methicillin-resistant Staphylococcus aureus USA400 NRS123 clinical isolate preincubated followed by bacterial subculturing for 2 weeks; type: functional
Staphylococcus aureus [23] = assay: Antibacterial activity against methicillin-resistant Staphylococcus aureus USA100 NRS382 clinical isolate preincubated followed by bacterial subculturing for 2 weeks; type: functional
Staphylococcus aureus [24] = assay: Antibacterial activity against methicillin-resistant Staphylococcus aureus USA200 NRS383 clinical isolate preincubated followed by bacterial subculturing for 2 weeks; type: functional
Staphylococcus aureus [25] = assay: Antibacterial activity against methicillin-resistant Staphylococcus aureus USA300 NRS384 clinical isolate preincubated followed by bacterial subculturing for 2 weeks; type: functional
[26] = Terminal elimination rate constant in naive Sprague-Dawley rat at 50 mg/kg ,po administered via gavage by LC-MS/MS method; type: ADME, organism-based; settings: in vivo, read-out: LZ (converted); procedure, shortened: as §3
Staphylococcus aureus [27] = assay: Bactericidal activity against methicillin-resistant Staphylococcus aureus USA400 infected in mouse J774 cells assessed as reduction in colony forming units at 16 ug/ml after 8 hrs by time kill assay relative to control; parameters: scale not given: the % may be the effect or the level left
Staphylococcus aureus [28] = assay: Bactericidal activity against methicillin-resistant Staphylococcus aureus USA400 infected in mouse J774 cells assessed as reduction in colony forming units at 16 ug/ml after 24 hrs by time kill assay relative to control; parameters: scale not given: the % may be the effect or the level left

## C/C(=N\NC(=N)N)c1ccc(NC(=O)Nc2ccc(OC3CCCCCC3)cc2)cc1
Staphylococcus aureus [1]
  MBC: 4 mg/L (≈ 9.47 µM)
Staphylococcus aureus [2]
  MBC: 4 mg/L (≈ 9.47 µM)
Staphylococcus aureus [3]
  MIC: 2 mg/L (≈ 4.73 µM)
Staphylococcus aureus [4]
  MBC: 4 mg/L (≈ 9.47 µM)
Staphylococcus aureus [5]
  MIC: 2 mg/L (≈ 4.73 µM)
Staphylococcus aureus [6]
  MBC: 4 mg/L (≈ 9.47 µM)
Staphylococcus aureus [7]
  MIC: 2 mg/L (≈ 4.73 µM)
Staphylococcus aureus [8]
  MBC: 4 mg/L (≈ 9.47 µM)
Staphylococcus aureus [9]
  MIC: 8 mg/L (≈ 18.9 µM)
Staphylococcus aureus [10]
  MBC: 8 mg/L (≈ 18.9 µM)
[11]
  microsomal CLint: 33.9 µL/min/mg
[12]
  half-life: 1.14 h
[13]
  half-life: 0.897 h
Staphylococcus aureus [14]
  Time: <=4 hr
HaCaT
  Activity: Non-Toxic
J774
  Activity: Non-Toxic
Staphylococcus aureus [15]
  Activity: inactive
Staphylococcus aureus [16]
  Activity: inactive
Staphylococcus aureus [17]
  Activity: >50%
[18]
  efflux ratio at 2 h, 10 µM: > 1000
[19]
  Cmax: 0.0163 µg/mL
[20]
  Tmax: 9.33 h
[21]
  AUC: 0.384 µg·h/mL
Staphylococcus aureus [22]
  Activity: Active
Staphylococcus aureus [23]
  Activity: Active
Staphylococcus aureus [24]
  Activity: Active
Staphylococcus aureus [25]
  Activity: Active
[26]
  k el: 1.25e-05 s⁻¹
Staphylococcus aureus [27]
  Activity: 35.7%
Staphylococcus aureus [28]
  Activity: 69%
